According to ChEMBL document CHEMBL3272224, “Synthesis and hypotensive activity of N-alkyl-N"-cyano-N'-pyridylguanidines” (J Med Chem, 1978):
Active and inactive are the calls of the source. The rule behind the calls is not given here.

Key:
[1] = test system: Rattus norvegicus; assay: Hypotensive activity in po dosed spontaneously hypertensive Wistar-Okamoto rat assessed as dose required to cause 30 mmHg fall of blood pressure administered for 5 days; format: functional; conditions: 120 h, read-out: MED
[2] = test system: Rattus norvegicus; assay: Hypotensive activity in spontaneously hypertensive Wistar-Okamoto rat assessed as maximum change in mean blood pressure at 0.5 mg/kg, po relative to control; format: functional
Method in brief: (§1)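 Spontaneously hypertensive Wistar-Okamoto rats, five per dose, received compound orally, dissolved or suspended in 0.5% carboxymethylcellulose. Blood pressure was measured indirectly by tail cuff in restrained conscious rats before dosing and at 2, 4, 6, 8, 12 and 24 h. Maximum change was measured after a single administration and given as mean ± error.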

[3] = test system: Rattus norvegicus; assay: Hypotensive activity in spontaneously hypertensive Wistar-Okamoto rat assessed as maximum change in mean blood pressure at 2.5 mg/kg, po relative to control; format: functional; method in brief: as §1
[4] = test system: Rattus norvegicus; assay: Hypotensive activity in spontaneously hypertensive Wistar-Okamoto rat assessed as time required for persistence of hypotensive effect at 2.5 mg/kg, po; format: functional
Method in brief: (§2)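 SHR (Wistar-Okamoto), five per dose, were given an oral dose in 0.5% carboxymethylcellulose. Indirect cuff pressure in restrained conscious rats was read before dosing and at 2, 4, 6, 8, 12 and 24 h. Duration (h) was scored while pressure remained 15 mmHg or more below the initial reading.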

[5] = test system: Rattus norvegicus; assay: Toxicity in rat assessed as change in cardiac noradrenaline level at 1 mg/kg for 5 days; format: organism-based, Heart; parameters: dose 1 mg/kg; conditions: in vivo, 120 h
Method in brief: (§3)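 Rats were given single or repeated (5 days) administration, and cardiac noradrenaline levels were measured.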

[6] = test system: Rattus norvegicus; assay: Hypotensive activity in spontaneously hypertensive Wistar-Okamoto rat assessed as maximum change in mean blood pressure at 1 mg/kg, po relative to control; format: functional; method in brief: as §1
[7] = test system: Rattus norvegicus; assay: Toxicity in rat assessed as change in cardiac noradrenaline level at 1 mg/kg; format: organism-based, Heart; parameters: dose 1 mg/kg; conditions: in vivo; method in brief: as §3
[8] = test system: Canis familiaris; assay: Hypotensive activity in conscious renal hypertensive dog assessed as time required for persistence of hypotensive effect at 0.25 mg/kg, po measured for 8 hrs; format: functional, Canis lupus familiaris
Method in brief: (§4)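 Conscious renal hypertensive dogs received single oral doses in soft gelatin capsules, three per dose. Indirect standing blood pressure was read before dosing and hourly to 8 h. Duration (h) was the time the pressure stayed 15 mmHg or more below the initial value, which was taken as persistence of the hypotensive effect.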

[9] = species on record: Felis catus; assay: Hypotensive activity in decerebrated cat; format: functional, organism-based
[10] = test system: Canis familiaris; assay: Hypotensive activity in conscious renal hypertensive dog assessed as maximum change in mean blood pressure at 0.25 mg/kg, po measured for 8 hrs relative to control; format: functional, Canis lupus familiaris
Method in brief: (§5)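 Renal hypertensive dogs, conscious, dosed orally in soft gelatin capsules, three dogs per dose. Mean blood pressure was taken indirectly with an Arteriosonde, standing animals in a semi-insonorized room, just before dosing and then hourly for 8 h. Maximum change was measured after a single administration and given as mean ± error.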

[11] = test system: Canis familiaris; assay: Hypotensive activity in conscious renal hypertensive dog assessed as time required for persistence of hypotensive effect at 0.5 mg/kg, po measured for 8 hrs; format: functional, Canis lupus familiaris; method in brief: as §4
[12] = test system: Rattus norvegicus; assay: Hypotensive activity in spontaneously hypertensive Wistar-Okamoto rat assessed as time required for persistence of hypotensive effect at 0.5 mg/kg, po; format: functional; method in brief: as §2
[13] = test system: Canis familiaris; assay: Hypotensive activity in conscious renal hypertensive dog assessed as time required for persistence of hypotensive effect at 1 mg/kg, po measured for 8 hrs; format: functional, Canis lupus familiaris; method in brief: as §4
[14] = test system: Canis familiaris; assay: Hypotensive activity in conscious renal hypertensive dog assessed as maximum change in mean blood pressure at 0.5 mg/kg, po measured for 8 hrs relative to control; format: functional, Canis lupus familiaris; method in brief: as §5
[15] = test system: Canis familiaris; assay: Hypotensive activity in conscious renal hypertensive dog assessed as maximum change in mean blood pressure at 1 mg/kg, po measured for 8 hrs relative to control; format: functional, Canis lupus familiaris; method in brief: as §5
[16] = test system: Rattus norvegicus; assay: Hypotensive activity in spontaneously hypertensive Wistar-Okamoto rat assessed as time required for persistence of hypotensive effect at 1 mg/kg, po; format: functional; method in brief: as §2
[17] = species on record: Rattus norvegicus; assay: Toxicity in rat assessed as effect on contraction of nictitating membranes by preganglionic stimulation; format: organism-based, Nictitating membrane; conditions: in vivo
[18] = Toxicity in po dosed Sprague-Dawley rat assessed as mortality after 7 days; format: organism-based; conditions: in vivo
[19] = test system: Rattus norvegicus; assay: Hypotensive activity in spontaneously hypertensive Wistar-Okamoto rat assessed as maximum change in mean blood pressure at 0.1 mg/kg, po relative to control; format: functional; method in brief: as §1
[20] = test system: Rattus norvegicus; assay: Hypotensive activity in spontaneously hypertensive Wistar-Okamoto rat assessed as maximum change in mean blood pressure at 0.25 mg/kg, po relative to control; format: functional; method in brief: as §1
[21] = test system: Rattus norvegicus; assay: Hypotensive activity in po dosed spontaneously hypertensive Wistar-Okamoto rat relative to hydralazine; format: functional
[22] = Toxicity in po dosed mouse assessed as mortality after 7 days; conditions: in vivo
[23] = test system: Canis familiaris; assay: Hypotensive activity in conscious renal hypertensive dog assessed as maximum change in mean blood pressure at 2 mg/kg, po measured for 8 hrs relative to control; format: functional, Canis lupus familiaris; method in brief: as §5
[24] = test system: Rattus norvegicus; assay: Hypotensive activity in spontaneously hypertensive Wistar-Okamoto rat assessed as time required for persistence of hypotensive effect at 0.1 mg/kg, po; format: functional; method in brief: as §2
[25] = test system: Canis familiaris; assay: Hypotensive activity in conscious renal hypertensive dog assessed as time required for persistence of hypotensive effect at 2 mg/kg, po measured for 8 hrs; format: functional, Canis lupus familiaris; method in brief: as §4
[26] = test system: Rattus norvegicus; assay: Hypotensive activity in spontaneously hypertensive Wistar-Okamoto rat assessed as time required for persistence of hypotensive effect at 0.25 mg/kg, po; format: functional; method in brief: as §2

| SMILES | minimal effective dose [1] | Activity [2] | Activity [3] | Time [4] | Activity [6] | Activity [9] | Time [11] | Time [12] | Time [13] | Activity [14] | Activity [15] | Time [16] | Activity [17] | LD50 at 168 h [18] | other results |
| --- | --- | --- | --- | --- | --- | --- | --- | --- | --- | --- | --- | --- | --- | --- | --- |
| CC(N/C(=N\C#N)Nc1ccncc1)C(C)(C)C (configuration not stated) [PINACIDIL ANHYDROUS] | 0.5 mg/kg | -34 mmHg | -79 mmHg | >12 h | -68 mmHg | Active | 6 h | 8 h | >8 h | -43 mmHg | -67 mmHg | >12 h | Non-toxic | – | Activity [5]: Non-toxic; Activity [7]: Non-toxic; Time [8]: 4 h; Activity [10]: -26 mmHg |
| NNc1nncc2ccccc12 [HYDRALAZINE] | – | – | -64 mmHg | >8 h | -36 mmHg | – | 2 h | – | 6 h | -21 mmHg | -42 mmHg | 4 h | – | 107 mg/kg | – |
| CC(=O)N(/C(=N\C#N)Nc1cccnc1)C(C)(C)C.O | 0.1 mg/kg | -86 mmHg | – | – | – | Active | 2 h | >8 h | – | -22 mmHg | – | – | Non-toxic | 615 mg/kg | Activity [19]: -30 mmHg; Activity [20]: -64 mmHg; fold change (FC) [21]: 2; LD50 at 168 h [22]: > 1000 mg/kg; Activity [23]: -75 mmHg; Time [24]: 4 h; Time [25]: 8 h; Time [26]: 4 h |
